This is an account of results in ChEMBL document CHEMBL1123801, “Synthesis and antifungal activity of new 1-vinylimidazoles” (1987).

≈ marks a conversion by molar mass, not a printed value.

What is called MIC is the smallest concentration in the dilution series that meets the test's criterion for growth inhibition. Read a low MIC as greater potency.

In experiment [1] the test system is Candida albicans. Nature of the experiment: Minimum inhibitory concentration against Candida albicans IFO 1388. It is filed as functional. In short, it runs like this: (§1)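 Agar dilution on Sabouraud's glucose agar. Inocula 1×10^6 cells/mL for the yeast strains (C. albicans IFO 1060, 1388) and 1×10^6 conidia/mL for the dermatophytes (T. mentagrophytes IFO 5809, 5810; T. rubrum IFO 5467, 5807). MIC in μg/mL, lowest value of duplicated experiments.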

The subject of experiment [2] is Candida albicans. Nature of the experiment: Minimum inhibitory concentration (MIC) against Candida albicans. It is filed as functional. The method in brief:
(§2)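 Broth microdilution in Sabouraud's glucose broth. Final inocula 1×10^5 cells/mL for the yeast (C. albicans) and 1×10^5 conidia/mL for the mold (A. fumigatus) and the dermatophyte (T. asteroides). MIC read as the fungistatic end point. Lowest value of duplicated experiments.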

The subject of experiment [3] is Trichophyton benhamiae. Nature of the experiment: Minimum inhibitory concentration against Trichophyton mentagrophytes IFO 5809. It is filed as functional, Arthroderma benhamiae. In short, it runs like this:
as §1

The test system of experiment [4] is Trichophyton benhamiae. Nature of the experiment: Minimum inhibitory concentration against Trichophyton mentagrophytes IFO 5810. It is filed as functional, Arthroderma benhamiae. The method in brief: as §1
Experiment [5] has as its system Candida albicans. Nature of the experiment: Minimum inhibitory concentration against Candida albicans IFO 1060. The format is functional. In short, it runs like this: as §1
Experiment [6] concerns Trichophyton benhamiae. Nature of the experiment: Minimum inhibitory concentration against Trichophyton asteroides. It is filed as functional. In short, it runs like this: as §2
A further experiment has as its system Aspergillus fumigatus. Nature of the experiment: Minimum inhibitory concentration (MIC) against Aspergillus fumigatus. It is filed as functional. The method in brief: as §2
In experiment [7] the test system is Trichophyton rubrum. Nature of the experiment: Minimum inhibitory concentration against Trichophyton rubrum IFO 5467. The format is functional. The method in brief:
as §1

In experiment [8] the test system is Trichophyton rubrum. Nature of the experiment: Minimum inhibitory concentration against Trichophyton rubrum IFO 5807. It is filed as functional. In short, it runs like this: as §1
Experiment [9] deals with Candida albicans. Nature of the experiment: Inhibition of pseudomycelium formation of Candida albicans. The conditions noted are these: read-out: MEC. It is filed as functional. In short, it runs like this: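 C. albicans KE-2 (clinical isolate), final inoculum 1×10^6 yeast cells/mL in EMEM with 20% calf serum. Compounds serially diluted by the microtiter dilution system used for MICs. After incubation, wells Giemsa-stained (5% in phosphate buffer) and examined microscopically. MEC (μg/mL) = lowest concentration preventing typical pseudomycelium formation. Lowest value of duplicated experiments.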

`C/C=C(\c1ccccc1OCc1ccc(Cl)cc1)n1ccnc1`: the MIC in the experiment on Candida albicans [1] was determined as 12.5 µg/mL (≈ 38.5 µM); in the experiment with Candida albicans [2], 6.2 µg/mL (≈ 19.1 µM); against Trichophyton benhamiae [3] it was 0.8 µg/mL (≈ 2.46 µM); with Trichophyton benhamiae [4], 0.8 µg/mL (≈ 2.46 µM); in the experiment with Candida albicans [5], 12.5 µg/mL (≈ 38.5 µM); against Trichophyton benhamiae [6], 0.1 µg/mL (≈ 0.308 µM). In addition, the minimal inhibitory concentration (MIC) against Aspergillus fumigatus was determined as 3.1 µg/mL (≈ 9.54 µM); in the experiment on Trichophyton rubrum [7], 0.8 µg/mL (≈ 2.46 µM); against Trichophyton rubrum [8] it was 0.8 µg/mL (≈ 2.46 µM).
With `CC(C)COc1ccccc1/C(=C/CN(C)C)n1ccnc1`, the MIC in the experiment with Candida albicans [2], against Trichophyton benhamiae [6] and in the experiment on Aspergillus fumigatus was > 100 µg/mL throughout. Besides, the minimal effective concentration in the experiment with Candida albicans [9] turned out to be 5 µg/mL.
`C/C=C(\c1cc(Cl)ccc1OCCC)n1ccnc1`: the values for the MIC against Candida albicans [2], against Trichophyton benhamiae [6] and with Aspergillus fumigatus were 25 µg/mL (≈ 90.3 µM), 0.1 µg/mL (≈ 0.361 µM) and 1.6 µg/mL (≈ 5.78 µM), respectively. For the same compound, in the experiment with Candida albicans [9], the minimal effective concentration stood at 0.63 µg/mL.
For `CC(C)COc1ccccc1/C(=C\CN(C)C)n1ccnc1`, the MIC with Candida albicans [2] was > 100 µg/mL; against Trichophyton benhamiae [6] it was 6.3 µg/mL (≈ 21 µM); against Aspergillus fumigatus it was > 100 µg/mL. In addition, the minimal effective concentration in the experiment on Candida albicans [9] was 0.16 µg/mL.
Consider `C=C(c1ccccc1OC(C)c1cccc(Cl)c1)n1ccnc1` (stereo unspecified), for which the results for the MIC against Candida albicans [2], in the experiment with Trichophyton benhamiae [6] and against Aspergillus fumigatus were 6.2 µg/mL (≈ 19.1 µM), 0.4 µg/mL (≈ 1.23 µM) and 12.5 µg/mL (≈ 38.5 µM), respectively.
With `C/C(CN(C)C)=C(/c1ccccc1OCC(C)C)n1ccnc1`, the MIC is > 100 µg/mL against Candida albicans [2], 25 µg/mL (≈ 79.8 µM) with Trichophyton benhamiae [6] and > 100 µg/mL with Aspergillus fumigatus. Also, in the experiment with Candida albicans [9], the minimal effective concentration was determined as 1.25 µg/mL.
Regarding `CC(C)=C(c1ccccc1OCc1ccc(Cl)cc1)n1ccnc1`, the MIC amounted to 12.5 µg/mL (≈ 36.9 µM) in the experiment on Candida albicans [1]; 3.1 µg/mL (≈ 9.15 µM) in the experiment on Candida albicans [2]; 1.6 µg/mL (≈ 4.72 µM) in the experiment on Trichophyton benhamiae [3]; 0.8 µg/mL (≈ 2.36 µM) against Trichophyton benhamiae [4]; 12.5 µg/mL (≈ 36.9 µM) against Candida albicans [5]; 0.1 µg/mL (≈ 0.295 µM) in the experiment on Trichophyton benhamiae [6]. The MIC was 6.2 µg/mL (≈ 18.3 µM) against Aspergillus fumigatus, 1.6 µg/mL (≈ 4.72 µM) in the experiment on Trichophyton rubrum [7] and 0.8 µg/mL (≈ 2.36 µM) against Trichophyton rubrum [8].
On to `CCCCOc1ccccc1C(=C(C)C)n1ccnc1`, for which the MIC amounted to 50 µg/mL (≈ 185 µM) in the experiment with Candida albicans [2], 0.1 µg/mL (≈ 0.37 µM) against Trichophyton benhamiae [6] and 1.6 µg/mL (≈ 5.92 µM) against Aspergillus fumigatus. The minimal effective concentration in the experiment on Candida albicans [9] was found to be 0.31 µg/mL.
`C=C(c1ccccc1NCc1ccc(Cl)cc1)n1ccnc1`: the MIC with Candida albicans [2], with Trichophyton benhamiae [6] and against Aspergillus fumigatus was > 100 µg/mL each time.
Consider `C=C(c1cc(Cl)ccc1OCCC(C)C)n1cncn1`, for which the MIC is > 100 µg/mL in the experiment on Candida albicans [2], 0.8 µg/mL (≈ 2.74 µM) in the experiment with Trichophyton benhamiae [6] and > 100 µg/mL with Aspergillus fumigatus. The minimal effective concentration in the experiment on Candida albicans [9] was found to be 20 µg/mL.
Take `C/C(CN(C)C)=C(\c1ccccc1OCC(C)C)n1ccnc1`: the MIC against Candida albicans [2] was > 100 µg/mL; in the experiment with Trichophyton benhamiae [6], 0.8 µg/mL (≈ 2.55 µM); with Aspergillus fumigatus, > 100 µg/mL. The minimal effective concentration in the experiment on Candida albicans [9] turned out to be 0.63 µg/mL.
With `C=C(c1ccccc1OCCc1ccccc1)n1ccnc1`, the MIC in the experiment with Candida albicans [2] was determined as 12.5 µg/mL (≈ 43 µM); against Trichophyton benhamiae [6], 0.1 µg/mL (≈ 0.344 µM); in the experiment on Aspergillus fumigatus, 0.4 µg/mL (≈ 1.38 µM). The minimal effective concentration with Candida albicans [9] stood at 1.25 µg/mL.
Regarding `CC=C(c1cc(Cl)ccc1OCc1ccc(Cl)cc1Cl)n1ccnc1`, the MIC stood at 12.5 µg/mL (≈ 31.7 µM) in the experiment on Candida albicans [2], 1.6 µg/mL (≈ 4.06 µM) with Trichophyton benhamiae [6] and 0.4 µg/mL (≈ 1.02 µM) with Aspergillus fumigatus.
Regarding `CC(C)=C(c1ccccc1OCc1ccccc1)n1ccnc1`, the figures for the MIC against Candida albicans [2], in the experiment on Trichophyton benhamiae [6] and in the experiment with Aspergillus fumigatus were 25 µg/mL (≈ 82.1 µM), 1.6 µg/mL (≈ 5.26 µM) and 12.5 µg/mL (≈ 41.1 µM), respectively.
For the compound `CC(C)COc1ccccc1/C(=C/CN(C)c1ccccc1)n1ccnc1`, the values for the MIC in the experiment with Candida albicans [2], against Trichophyton benhamiae [6] and in the experiment with Aspergillus fumigatus were 12.5 µg/mL (≈ 34.6 µM), 0.1 µg/mL (≈ 0.277 µM) and 6.3 µg/mL (≈ 17.4 µM), respectively. For the same compound, in the experiment with Candida albicans [9], the minimal effective concentration came to 5 µg/mL.
For `C=C(c1ccccc1OCc1ccc(Cl)cc1Cl)n1ccnc1`, the MIC with Candida albicans [2] came out at 50 µg/mL (≈ 145 µM); in the experiment on Trichophyton benhamiae [6] it was 0.1 µg/mL (≈ 0.29 µM); against Aspergillus fumigatus, 1.6 µg/mL (≈ 4.63 µM).
In the case of `C/C=C(/c1cc(Cl)ccc1OCCC)n1ccnc1`, the MIC in the experiment on Candida albicans [2] worked out at 25 µg/mL (≈ 90.3 µM); against Trichophyton benhamiae [6], 0.1 µg/mL (≈ 0.361 µM); in the experiment on Aspergillus fumigatus, 6.3 µg/mL (≈ 22.8 µM). Also, the minimal effective concentration with Candida albicans [9] worked out at 0.63 µg/mL.
Take `CC(C)=C(c1ccccc1OCC(C)(C)C)n1ccnc1`: the minimum inhibitory concentration (MIC) against Candida albicans [2] worked out at 25 µg/mL (≈ 87.9 µM); against Trichophyton benhamiae [6], 0.1 µg/mL (≈ 0.352 µM); with Aspergillus fumigatus, 6.3 µg/mL (≈ 22.2 µM). Also, in the experiment with Candida albicans [9], the minimal effective concentration was 0.31 µg/mL.
Take `C=C(c1ccccc1OCc1ccsc1)n1ccnc1`: the MIC against Candida albicans [2] was 50 µg/mL (≈ 177 µM); in the experiment on Trichophyton benhamiae [6], 0.1 µg/mL (≈ 0.354 µM); with Aspergillus fumigatus it was 3.1 µg/mL (≈ 11 µM).
As to `C=C(c1ccccc1OCCOc1ccc(Cl)cc1)n1ccnc1`, the MIC in the experiment with Candida albicans [2] worked out at 50 µg/mL (≈ 147 µM); against Trichophyton benhamiae [6], 0.1 µg/mL (≈ 0.293 µM); in the experiment with Aspergillus fumigatus it was 1.6 µg/mL (≈ 4.69 µM).
For `C=C(c1ccccc1OCCc1ccc(Cl)cc1Cl)n1ccnc1`, the MIC against Candida albicans [2] amounted to 25 µg/mL (≈ 69.6 µM); in the experiment on Trichophyton benhamiae [6], 0.1 µg/mL (≈ 0.278 µM); with Aspergillus fumigatus, 0.4 µg/mL (≈ 1.11 µM).
